# Test results taken from ChEMBL document CHEMBL1155047, “Isolation, structure, and antibacterial activity of phaeosphenone from a Phaeosphaeria sp. discovered by antisense strategy” (J Nat Prod, 2008).
# The source made the active and inactive calls. The rule behind the calls is not given here.
# Assays:
# Staphylococcus aureus [1] = assay: Inhibition of Staphylococcus aureus RNA synthesis; assay type: functional, organism-based
# Summary of the method: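 Mid-log S. aureus (A600 0.5–0.6) is exposed to increasing compound concentrations for 20 min at 37 °C with 1 µCi/mL 5,6-[3H]uracil. The reaction is stopped with 10% trichloroacetic acid, and cells are collected on glass-fibre filters. Incorporated label is counted by scintillation.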
# Enterococcus faecalis = assay: Antimicrobial activity against vancomycin-sensitive and macrolide-resistant Enterococcus faecalis CL8516; assay type: functional
# Summary of the method: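 Broth microdilution MIC under NCCLS guidelines in cation-adjusted Mueller Hinton broth unless stated otherwise; inoculum 10^5 CFU/mL; 2-fold serial compound dilutions in growth medium; 37 °C for 20 h. MIC read as lowest concentration preventing visible growth; a value for 80% growth inhibition also reported.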
# Streptococcus pneumoniae [2] = assay: Antimicrobial activity against penicillin, quinoline and macrolide-sensitive Streptococcus pneumoniae CL2883 in isosensitet medium; assay type: functional
# Summary of the method: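 Pneumococcal broth MIC run in Isosensitest medium with 2-fold serial compound dilutions, 37 °C for 20 h. The reading is the lowest concentration with no visible growth.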
# Streptococcus pneumoniae [3] = assay: Antimicrobial activity against penicillin, quinoline and macrolide-sensitive Streptococcus pneumoniae CL2883 in CAMHB and 2.5 % lysed horse serum medium; assay type: functional; conditions: in the assay text read “lysed horse blood” for “lysed horse serum”
# Summary of the method: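 Broth MIC with 2-fold serial dilution in cation-adjusted Mueller Hinton broth plus 2.5% lysed horse blood, incubated 20 h at 37 °C, NCCLS guidelines. Endpoint is no visible growth.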
# Staphylococcus aureus [4] = assay: Antimicrobial activity against methicillin-sensitive Staphylococcus aureus MB2865 in presence of human serum; assay type: functional
# Staphylococcus aureus [5] = assay: Antimicrobial activity against methicillin-sensitive Staphylococcus aureus MB2865; assay type: functional
# Summary of the method: (§1)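 Broth microdilution under NCCLS guidelines, with 2-fold serial compound dilutions. Cells are incubated at 37 °C for 20 h. MIC is the lowest concentration that prevents visible growth. The concentration giving 80% growth inhibition is also reported.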
# Staphylococcus aureus [6] = assay: Antimicrobial activity against methicillin-sensitive Staphylococcus aureus ATCC 29213; assay type: functional; summary of the method: as §1
# Bacillus subtilis = assay: Antimicrobial activity against wild type Bacillus subtilis MB964; assay type: functional; summary of the method: as §1
# Haemophilus influenzae = assay: Antimicrobial activity against ampicillin, quinoline and macrolide-sensitive Haemophilus influenzae MB4572; assay type: functional; summary of the method: as §1
# Escherichia coli = assay: Antimicrobial activity against wild type Escherichia coli MB2884; assay type: functional; summary of the method: as §1
# Candida albicans = assay: Antimicrobial activity against wild type Candida albicans MY1055; assay type: functional; summary of the method: as §1
# Staphylococcus aureus [7] = assay: Antimicrobial activity against Staphylococcus aureus RN450 carrying plasmid S1-782B bearing antisense […] RNA assessed as zone size at 500 ug/ml by two-plate differential sensitivity assay; assay type: functional; conditions: read-out: IZ
# Summary of the method: (§2)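 The S. aureus RN450 strains carry plasmid S1-782B, either with rpsD antisense RNA or with empty vector (control). Overnight cultures are grown in Miller's LB with 34 µg/mL chloramphenicol at 37 °C, 220 rpm, for 18–20 h. They are seeded 1:1000 of OD 3.0 into LB agar with 0.2% glucose and 15 µg/mL chloramphenicol; 12 mM xylose is added for the antisense strain only. Samples go into wells at 2-fold dilutions from 500 to 31.25 µg/mL. Zones are read after 18 h at 37 °C.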
# Staphylococcus aureus [8] = assay: Antimicrobial activity against Staphylococcus aureus RN450 assessed as zone size at 500 ug/ml by two-plate differential sensitivity assay; assay type: functional; conditions: read-out: IZ; summary of the method: as §2
# Staphylococcus aureus [9] = assay: Antimicrobial activity against Staphylococcus aureus RN450 carrying plasmid S1-782B bearing antisense […] RNA assessed as zone size at 31.25 ug/ml by two-plate differential sensitivity assay; assay type: functional; conditions: read-out: IZ; summary of the method: as §2
# Staphylococcus aureus [10] = assay: Antimicrobial activity against Staphylococcus aureus RN450 assessed as zone size at 31.25 ug/ml by two-plate differential sensitivity assay; assay type: functional, organism-based; summary of the method: as §2
IC50 (Staphylococcus aureus [1]),SMILES,MIC (Enterococcus faecalis),MIC (Streptococcus pneumoniae [2]),MIC (Streptococcus pneumoniae [3]),MIC (Staphylococcus aureus [4]),MIC (Staphylococcus aureus [5]),MIC80 (Staphylococcus aureus [5]),MIC (Staphylococcus aureus [6]),MIC80 (Staphylococcus aureus [6]),MIC (Bacillus subtilis),MIC (Haemophilus influenzae),MIC (Escherichia coli),MIC (Candida albicans),zone of inhibition at 500 µg/mL (Staphylococcus aureus [7]),zone of inhibition at 500 µg/mL (Staphylococcus aureus [8]),zone of inhibition at 31.25 µg/mL (Staphylococcus aureus [9]),Activity (Staphylococcus aureus [10])
6 µg/mL,Cc1cc(O)c2c(c1)C(=O)C1=C(C2=O)[C@@H](O)[C@@H](O)[C@@H](O)C1 [PLEOSPORONE],,,,,,,,,,,,,,,,
,Cc1cc(O)c2c(c1)C(=O)c1c(cc(C)c([C@H]3C[C@@H](O)C4=C(C(=O)C5=C(C4=O)[C@@H](O)CC[C@@H]5O)[C@H]3O)c1O)C2=O [PHAEOSPHENONE],64 µg/mL,8 µg/mL,64 µg/mL,> 64 µg/mL,64 µg/mL,32 µg/mL,32 µg/mL,16 µg/mL,16 µg/mL,> 64 µg/mL,> 64 µg/mL,8 µg/mL,16 mm,11.8 mm,7 mm,inactive
